From the RNAGym collection of RNA variant scans (doi:10.1126/science.aae0568)
This sample holds only a part of the variants without activity.

B1: tRNA (parent)
chain: GUUCCGUUGGCGUAAUGGUAACGCGUCUCCCUCCUAAGGAGAAGACUGCGGGUUCGAGUCCCGUACGGAACG

Variants of: B1
Assay: yeast fitness relative to wild type (ratio to wild type); higher = fitter; tRNA-Arg(CCU), competitive growth, 37 C, YPD
Outline: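 Genotype frequency changes were the basis for Darwinian fitness relative to wild type. The frequencies came from 100-nucleotide paired-end sequencing of gene amplicons from the start population and each end population of pooled yeast strains with tRNA-Arg(CCU) gene variants at the native locus. Competition ran in YPD at 37°C for 24 hours in six replicates, genotypes needed ≥ 100 starting reads, and estimates < 0.5 were set to 0.5.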

Row | Variant | yeast fitness
1 | G6A A20C C31U C33G | ≤ 0.5
2 | U7G G56A C62A | 0.572
3 | G9A C11A A14C U16A C31A C62U | ≤ 0.5
4 | A21C A40U C55G C66G | ≤ 0.5
5 | A36C C49A U64C | 0.767
6 | U32G U47A U64A A65C G67A | 0.6
7 | A21G A45C C62U G68C A69G | ≤ 0.5
8 | U7C C34U A45C C60G A65C | ≤ 0.5
9 | C24G C29G G48A | ≤ 0.5
10 | A21U C34G G51C G63C A65C | ≤ 0.5
11 | A20U C30U C34G U53C A57U G67C | ≤ 0.5
12 | C4U G9A C22G A42U G56A | ≤ 0.5
13 | U26G C27U G56A A65C | ≤ 0.5
14 | U16G A20C G67C | ≤ 0.5
15 | U3C U16G C29U C46U G67C A69U | ≤ 0.5
16 | A21G A43U G58C C60A C66U | ≤ 0.5
17 | A15G G38A A40C G41C C49U | 0.597
18 | C5U G6C A21U U35C G39A | ≤ 0.5
19 | C4G G6C G25A C29A C31A C33G G41C | ≤ 0.5
20 | G12A C24A A36U G51C C55U A69C A70U | 0.532
21 | G56C A65G A70U | 0.587

Row | Variant | yeast fitness
22 | G17A A21G U28G C62G | ≤ 0.5
23 | C22U C60U C61A | ≤ 0.5
24 | U2C C5G C11G C29U A36U G50C U54G | 0.628
25 | U47A C62G | 0.856
26 | A14C U47C | 0.79
27 | U16G A20U C60G | ≤ 0.5
28 | G18C U26A A45G C66G | ≤ 0.5
29 | C5A C11G A40G G67C A69U | ≤ 0.5
30 | A14C U28C A40G C55A A57C C62U | ≤ 0.5
31 | G41A C55U U59A A70U | ≤ 0.5
32 | C11G A15G U26G C66U | ≤ 0.5
33 | G23C C27G A45G G52A | 0.57
34 | C4A A21U | 0.676
35 | A14G G41C C46A | 0.791
36 | C49A A65U G67A | 0.529
37 | U26A A36G A70U | 0.584
38 | A36G G56A G58C | 0.694
39 | G12C C60A | 0.588
40 | C24U C46A C62A A69C | 0.573
41 | C4U A20U C22G | 0.54
42 | U16C C30U | 0.893

Row | Variant | yeast fitness
43 | U47A G51A A69G | ≤ 0.5
44 | G23A G39C | 0.752
45 | A42G C46A | 0.908
46 | U8A A43U C55U | 0.537
47 | G12A U32G U35A G38C G51C C66U | ≤ 0.5
48 | G38C A43G C62G | ≤ 0.5
49 | C11U U64C | 0.879
50 | U2C A21C G38A | 0.594
51 | U7C C11G U32G | ≤ 0.5
52 | C31U C33U A42C C49U A65C | ≤ 0.5
53 | G12C C49U A70U | 0.692
54 | U8C G9A A20C A70U | ≤ 0.5
55 | U53A G67A | 0.686
56 | C27G A40G | 0.594
57 | C27G A40U | 0.682
58 | G9C C27U C34G C60A | ≤ 0.5
59 | C29A G39C G58A | 0.905
60 | G18A C30G C34G | ≤ 0.5
61 | A45U C61A G67A | ≤ 0.5
62 | C4G U13A G18A G52A C55G | ≤ 0.5
63 | A21U A65U | 0.793

Row | Variant | yeast fitness
64 | C31G C33U U35A | ≤ 0.5
65 | C34A A45C | 0.675
66 | G25A C34G G67A | ≤ 0.5
67 | C34U A40C A42C G48A C61G G67C G68A | ≤ 0.5
68 | U7C A15U C34A G39C A40C G56C C61G C62G G68C | ≤ 0.5
69 | C24A G52A | 0.752
70 | U35C C49U | 0.755
71 | A57G C66U | 0.816
72 | C30U G50C U59A | ≤ 0.5
73 | C55G A69G | 0.627
74 | A15G G23C G44A | ≤ 0.5
75 | A20G U54G A57U | ≤ 0.5
76 | G6A G9C C11G C34U U59A A69C | ≤ 0.5
77 | U28C G41C C49G | ≤ 0.5
78 | U8C A21G U28C | 0.637
79 | A43C G63U | 0.638
80 | C29U G41U | 0.769
81 | C31U C61G C66G | ≤ 0.5
82 | C5G G17A A20C G52A A65U | ≤ 0.5
83 | U7G G12C G23C C29G A57U C60A G68C | ≤ 0.5
84 | C22U U35C C55A C66U | ≤ 0.5
